These results are taken from ChEMBL document CHEMBL1155025, “Xanthones from the botanical dietary supplement mangosteen (Garcinia mangostana) with aromatase inhibitory activity” (J Nat Prod, 2008).

As usually defined, the IC50 is the concentration at which inhibition is half-maximal.

The target of data set [1] is T1, Aromatase (Homo sapiens, UniProt P11511).
T1 sequence (P11511 whole entry): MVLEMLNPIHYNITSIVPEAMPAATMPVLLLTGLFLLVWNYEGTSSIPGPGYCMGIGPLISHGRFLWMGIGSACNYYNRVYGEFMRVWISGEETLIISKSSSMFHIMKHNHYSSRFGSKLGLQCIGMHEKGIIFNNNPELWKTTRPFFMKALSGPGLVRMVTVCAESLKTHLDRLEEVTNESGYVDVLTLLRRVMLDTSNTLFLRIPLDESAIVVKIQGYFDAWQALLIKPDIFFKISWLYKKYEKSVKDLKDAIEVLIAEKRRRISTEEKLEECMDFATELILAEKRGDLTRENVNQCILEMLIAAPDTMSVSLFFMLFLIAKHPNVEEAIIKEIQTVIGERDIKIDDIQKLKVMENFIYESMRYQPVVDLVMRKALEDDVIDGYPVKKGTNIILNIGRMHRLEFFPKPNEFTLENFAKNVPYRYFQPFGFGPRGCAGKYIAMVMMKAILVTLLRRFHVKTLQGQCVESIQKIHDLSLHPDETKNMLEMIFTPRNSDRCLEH
The data set can be described thus: Inhibition of aromatase in human placental microsomes at 20 ug/ml relative to control. The arrangement: species or system Placenta; scale not given: the % may be the effect or the level left. An outline of the steps: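 Radiometric placental microsome assay with samples at 20 µg/mL in DMSO, in triplicate. 100 nM [1β-3H]androstenedione, pH 7.0 phosphate buffer, 5% propylene glycol, and NADPH-regenerating system. Reaction started with 50 µg microsomes, run 15 min at 37 °C, and stopped with CHCl3. 3H2O counted; percent control activity taken relative to DMSO.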

In data set [2] the test system is SK-BR-3. As to the kind of experiment: Cytotoxicity against human SKBR3 cells assessed as survival by MTT assay relative to control. The data set is classed as functional. The procedure, abridged: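 MTT viability assay in SK-BR-3 human breast cancer cells that overexpress aromatase. Cells exposed to samples in DMSO, with DMSO as negative control. Six replicates. Read-out is percent cell survival relative to the DMSO control. IC50 obtained from a concentration–response curve.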
A general note: Tetrazolium assays rely on reduction of a dye to a coloured formazan, in cell work by metabolically active cells.

Data set [3] has as its target T1, Aromatase. As to the kind of experiment: Inhibition of aromatase over-expressed in human SKBR3 cells at 50 uM relative to control. The note with it: SK-BR-3, human; read-out: Activity. The arrangement: scale not given: the % may be the effect or the level left. Type of data set: cell-based. The procedure, abridged: (§1)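 SK-BR-3 human breast cancer cells overexpressing aromatase, treated in triplicate. 0.1% DMSO serves as negative control. Tritiated water formation is read as pmol 3H2O/h per 10^6 live cells and expressed as percent control activity versus DMSO.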

The target in data set [4] is T1, Aromatase. As to the kind of experiment: Inhibition of aromatase in human placental microsomes. Also noted: species or system Placenta. An outline of the steps: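 Human term placental microsomes (50 µg, processed at 4 °C) incubated for 15 min at 37 °C with 100 nM [1β-3H]androstenedione in 0.1 M potassium phosphate pH 7.0, 5% propylene glycol, and NADPH-regenerating system. Quenched with CHCl3; 3H2O in aqueous layer counted by scintillation. IC50 derived from dose-response testing.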

Data set [5] has as its target T1, Aromatase. As to the kind of experiment: Inhibition of aromatase over-expressed in human SKBR3 cells at 10 nM relative to control. The note with it: SK-BR-3, human; read-out: Activity. The data set is classed as cell-based. The arrangement: scale not given: the % may be the effect or the level left. The procedure, abridged: as §1
The target of data set [6] is T1, Aromatase. As to the kind of experiment: Inhibition of aromatase over-expressed in human SKBR3 cells. Type of data set: cell-based, SK-BR-3. The procedure, abridged: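 SK-BR-3 human breast cancer cells overexpressing aromatase were treated in triplicate at various concentrations (screen at 50 µM), with 0.1% DMSO as negative control and 10 nM letrozole as positive control. Read-out was pmol 3H2O formed per hour per 10^6 live cells. Percent control activity was calculated versus DMSO.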

Regarding `COc1c(O)cc2oc3cc(O)c(CC=C(C)C)c(O)c3c(=O)c2c1CCC(C)(C)O` [GARCINONE D], the Activity in data set [1] was determined as 10%. Besides, the Survival in data set [2] worked out at 89.4%. Moreover, the activity at 50 µM in data set [3] was found to be 50.7%. Besides, in data set [4], the IC50 is 5.2 µM.

In the case of `COc1c(O)cc2oc3cc(O)c(CC=C(C)C)c(O)c3c(=O)c2c1CC=C(C)C` [MANGOSTIN], the Activity in data set [1] is on record as 22.2%. Besides, the Survival in data set [2] was 18.4%. The activity at 50 µM in data set [3] worked out at 59.4%. For the same compound, in data set [4], 20.7 µM corresponded to half-maximal inhibition (IC50).

In data set [1], `CC(C)=CCc1c(O)cc2oc3c(CC=C(C)C)c(O)c4c(c3c(=O)c2c1O)C=CC(C)(C)O4` [TOVOPHYLLINE A] returned an Activity of 74.7%.

Take `CC(C)=CCc1c(O)c(CC=C(C)C)c2oc3c(O)cccc3c(=O)c2c1O` [8-DEOXYGARTANIN]: the Activity in data set [1] was 82.6%.

As to `N#Cc1ccc(C(c2ccc(C#N)cc2)n2cncn2)cc1` [LETROZOLE], in data set [5], the activity at 0.01 µM amounted to 7.4%.

In turn, `COc1c(O)cc2oc3cc(O)c4c(c3c(=O)c2c1CC=C(C)C)OC(C)(C)CC4` yielded an Activity in data set [1] of 52.6%.

Take `COc1c(CC=C(C)C)c(O)c2c(=O)c3c(O)ccc(O)c3oc2c1CC=C(C)C`: in data set [1], the Activity is reported as 55.1%.

`CC(C)=CCC/C(C)=C/Cc1c(O)cc2oc3c(O)ccc(O)c3c(=O)c2c1O` [SMEATHXANTHONE A]: the Activity in data set [1] is listed as 80.8%.

In the case of `CC(C)=CCc1c(O)cc2oc3cc(O)c(O)c(CC=C(C)C)c3c(=O)c2c1O`, the Activity in data set [1] is reported as 4.7%. The activity at 50 µM in data set [3] is -0.5%. The IC50 in data set [6] came to 4.97 µM; in data set [4], 6.9 µM.

In turn, `CC(C)=CCc1c(O)cc2oc3c(CC=C(C)C)c(O)c(O)c(CC=C(C)C)c3c(=O)c2c1O` [GARCINONE E] yielded an Activity in data set [1] of 23.9%. The Survival in data set [2] is reported as 52.3%. Also, the activity at 50 µM in data set [3] worked out at 32.3%. In addition, in data set [4], the half-maximal inhibitory concentration (IC50) was found to be 25.1 µM.

For the compound `CC(C)=CCc1c(O)c(CC=C(C)C)c2oc3c(O)ccc(O)c3c(=O)c2c1O` [GARTANIN], the Activity in data set [1] is 75.9%.

In data set [1], `CC(C)=CCC/C(C)=C/Cc1c(O)cc2oc3c(O)cccc3c(=O)c2c1O` [MANGOSTINONE] gave an Activity of 78.8%.

In data set [1], `COc1c(CC=C(C)C)c(O)c2c(=O)c3cccc(O)c3oc2c1CC=C(C)C` [CUDRAXANTHONE G] showed an Activity of 57.8%.
